Laboratory results from ChEMBL document CHEMBL1144182, “Antimicrobial and cytotoxic arylazoenamines. Part III: antiviral activity of selected classes of arylazoenamines” (Bioorg Med Chem, 2008).
Activity calls are given as the source filed them. No rule for the calls is given here.

Test system: not listed separately
Assay: Cytotoxicity against mock-infected human MT4 cells assessed as reduction in cell viability after 96 hrs by MTT assay
Format: cell-based
Details: not given
In short: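 Exponentially growing MT-4 cells seeded at 1 × 10^5 cells/mL in RPMI-1640 with 10% FCS, penicillin and streptomycin, with or without serial compound dilutions. Incubated at 37 °C, 5% CO2; viability read by MTT after 96 h. CC50 is the concentration reducing mock-infected cell viability by 50%.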

Structure (SMILES)	CC50 at 96 h [µM]
Fc1ccc(/N=N\C2=C3CCCCN3CCC2)cc1C(F)(F)F	3
Brc1ccc(/N=N\C2=C3CCCCN3CCC2)cc1	27
Clc1ccc(/N=N/C=C/N2CCCC2)cc1	61
FC(F)(F)c1cc(/N=N\C2=C3CCCCN3CCC2)cc(C(F)(F)F)c1	34
C(=C\N1CCN(c2ncccn2)CC1)/N=N/c1ccccc1	17
Cc1ccc(/N=N/C2=CN(C)CCC2)cc1	> 100
C(=C\N1CCCCC1)/N=N/c1ccccc1	2
FC(F)(F)c1cc(/N=N/C=C2\CCCN2Cc2ccccc2)ccc1Cl	20

Test system: not listed separately
Assay: Cytotoxicity against mock-infected MDBK cells assessed as reduction in cell viability after 96 hrs by MTT assay
Format: cell-based, Bos taurus
Details: cattle
In short: (§1)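 Cytotoxicity run in parallel with the antiviral assays. MDBK seeded at 6 × 10^5 and BHK at 1 × 10^6 cells/mL in maintenance medium with or without serial compound dilutions. Incubated 48–96 h at 37 °C, 5% CO2, then viability read by MTT. CC50 is the concentration reducing mock-infected cell viability by 50%.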

Structure (SMILES)	CC50 at 96 h [µM]
Fc1ccc(/N=N\C2=C3CCCCN3CCC2)cc1C(F)(F)F	> 100
Brc1ccc(/N=N\C2=C3CCCCN3CCC2)cc1	59
Clc1ccc(/N=N/C=C/N2CCCC2)cc1	30
FC(F)(F)c1cc(/N=N\C2=C3CCCCN3CCC2)cc(C(F)(F)F)c1	31
C(=C\N1CCN(c2ncccn2)CC1)/N=N/c1ccccc1	10
Cc1ccc(/N=N/C2=CN(C)CCC2)cc1	> 100
C(=C\N1CCCCC1)/N=N/c1ccccc1	7
FC(F)(F)c1cc(/N=N/C=C2\CCCN2Cc2ccccc2)ccc1Cl	14

Test system: Bovine viral diarrhea virus 1
Assay: Antiviral activity against BVDV infected in MDBK cells assessed as protection against virus-induced cytopathogenicity after 4 days by MTT assay
Format: functional, organism-based
Details: Bovine viral diarrhea virus isolates and strains, 96 h
In short: (§2)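 MDBK (BVDV) or BHK-21 (YFV) cells were seeded at 3 × 10^4 or 5 × 10^4 cells/well respectively and grown overnight to confluent monolayers at 37 °C in 5% CO2. Monolayers were infected at m.o.i. 0.01 in serum-free medium. After 1 h, MEM Earle's with 1% FCS was added, with or without serial compound dilutions. After 3–4 days at 37 °C, viability was read by MTT. EC50 was taken as 50% protection from virus-induced cytopathogenicity.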

Structure (SMILES)	EC50 [µM]
Fc1ccc(/N=N\C2=C3CCCCN3CCC2)cc1C(F)(F)F	> 100
Brc1ccc(/N=N\C2=C3CCCCN3CCC2)cc1	> 59
Clc1ccc(/N=N/C=C/N2CCCC2)cc1	> 30
FC(F)(F)c1cc(/N=N\C2=C3CCCCN3CCC2)cc(C(F)(F)F)c1	> 31
C(=C\N1CCN(c2ncccn2)CC1)/N=N/c1ccccc1	> 10
Cc1ccc(/N=N/C2=CN(C)CCC2)cc1	> 100
C(=C\N1CCCCC1)/N=N/c1ccccc1	> 7
FC(F)(F)c1cc(/N=N/C=C2\CCCN2Cc2ccccc2)ccc1Cl	> 14

Test system: not listed separately
Assay: Cytotoxicity against mock-infected BHK cells assessed as reduction in cell viability after 96 hrs by MTT assay
Format: cell-based, Mesocricetus auratus
Details: hamster
In short: as §1

Structure (SMILES)	CC50 at 96 h [µM]
Fc1ccc(/N=N\C2=C3CCCCN3CCC2)cc1C(F)(F)F	60
Brc1ccc(/N=N\C2=C3CCCCN3CCC2)cc1	62
Clc1ccc(/N=N/C=C/N2CCCC2)cc1	> 100
FC(F)(F)c1cc(/N=N\C2=C3CCCCN3CCC2)cc(C(F)(F)F)c1	19
C(=C\N1CCN(c2ncccn2)CC1)/N=N/c1ccccc1	100
Cc1ccc(/N=N/C2=CN(C)CCC2)cc1	> 100
C(=C\N1CCCCC1)/N=N/c1ccccc1	67
FC(F)(F)c1cc(/N=N/C=C2\CCCN2Cc2ccccc2)ccc1Cl	22

Test system: Yellow fever virus
Assay: Antiviral activity against YFV infected in BHK21 cells assessed as protection against virus-induced cytopathogenicity after 4 days by MTT assay
Format: functional, organism-based
Details: BHK-21, 96 h
In short: as §2

Structure (SMILES)	EC50 [µM]
Fc1ccc(/N=N\C2=C3CCCCN3CCC2)cc1C(F)(F)F	> 60
Brc1ccc(/N=N\C2=C3CCCCN3CCC2)cc1	≥ 62
Clc1ccc(/N=N/C=C/N2CCCC2)cc1	46
FC(F)(F)c1cc(/N=N\C2=C3CCCCN3CCC2)cc(C(F)(F)F)c1	> 19
C(=C\N1CCN(c2ncccn2)CC1)/N=N/c1ccccc1	> 100
Cc1ccc(/N=N/C2=CN(C)CCC2)cc1	> 100
C(=C\N1CCCCC1)/N=N/c1ccccc1	23
FC(F)(F)c1cc(/N=N/C=C2\CCCN2Cc2ccccc2)ccc1Cl	> 22

Test system: not listed separately
Assay: Cytotoxicity against mock-infected african green monkey Vero76 cells assessed as reduction in cell viability after 96 hrs by MTT assay
Format: cell-based, Vero
Details: chlorocebus sabaeus

Structure (SMILES)	CC50 at 96 h [µM]
Fc1ccc(/N=N\C2=C3CCCCN3CCC2)cc1C(F)(F)F	> 100
Brc1ccc(/N=N\C2=C3CCCCN3CCC2)cc1	92
Clc1ccc(/N=N/C=C/N2CCCC2)cc1	22
FC(F)(F)c1cc(/N=N\C2=C3CCCCN3CCC2)cc(C(F)(F)F)c1	100
C(=C\N1CCN(c2ncccn2)CC1)/N=N/c1ccccc1	55
Cc1ccc(/N=N/C2=CN(C)CCC2)cc1	71
C(=C\N1CCCCC1)/N=N/c1ccccc1	15
FC(F)(F)c1cc(/N=N/C=C2\CCCN2Cc2ccccc2)ccc1Cl	80

Test system: Coxsackievirus B2
Assay: Antiviral activity against CVB2 infected in Vero76 cells assessed as reduction in virus plaque formation after 4 days by MTT assay
Format: functional, organism-based
Details: Enterovirus B, Vero 76, 96 h

Structure (SMILES)	EC50 [µM]
Fc1ccc(/N=N\C2=C3CCCCN3CCC2)cc1C(F)(F)F	45
Brc1ccc(/N=N\C2=C3CCCCN3CCC2)cc1	10
Clc1ccc(/N=N/C=C/N2CCCC2)cc1	4
FC(F)(F)c1cc(/N=N\C2=C3CCCCN3CCC2)cc(C(F)(F)F)c1	41
C(=C\N1CCN(c2ncccn2)CC1)/N=N/c1ccccc1	0.9
Cc1ccc(/N=N/C2=CN(C)CCC2)cc1	> 71
C(=C\N1CCCCC1)/N=N/c1ccccc1	7
FC(F)(F)c1cc(/N=N/C=C2\CCCN2Cc2ccccc2)ccc1Cl	30

Test system: Respiratory syncytial virus
Assay: Antiviral activity against RSV infected in Vero76 cells assessed as reduction in virus plaque formation after 4 days by MTT assay
Format: functional, organism-based
Details: human respiratory syncytial virus, Vero 76, 96 h

Structure (SMILES)	EC50 [µM]
Fc1ccc(/N=N\C2=C3CCCCN3CCC2)cc1C(F)(F)F	> 100
Brc1ccc(/N=N\C2=C3CCCCN3CCC2)cc1	> 92
Clc1ccc(/N=N/C=C/N2CCCC2)cc1	> 22
FC(F)(F)c1cc(/N=N\C2=C3CCCCN3CCC2)cc(C(F)(F)F)c1	> 100
C(=C\N1CCN(c2ncccn2)CC1)/N=N/c1ccccc1	5
Cc1ccc(/N=N/C2=CN(C)CCC2)cc1	> 71
C(=C\N1CCCCC1)/N=N/c1ccccc1	> 15
FC(F)(F)c1cc(/N=N/C=C2\CCCN2Cc2ccccc2)ccc1Cl	> 80

Test system: Poliovirus 1
Assay: Antiviral activity against Sb1 virus infected in Vero76 cells assessed as reduction in virus plaque formation after 4 days by MTT assay
Format: functional, organism-based
Details: Enterovirus C, Sabin, Vero 76, 96 h

Structure (SMILES)	EC50 [µM]
Fc1ccc(/N=N\C2=C3CCCCN3CCC2)cc1C(F)(F)F	> 100
Brc1ccc(/N=N\C2=C3CCCCN3CCC2)cc1	> 92
Clc1ccc(/N=N/C=C/N2CCCC2)cc1	> 22
FC(F)(F)c1cc(/N=N\C2=C3CCCCN3CCC2)cc(C(F)(F)F)c1	> 100
C(=C\N1CCN(c2ncccn2)CC1)/N=N/c1ccccc1	> 55
Cc1ccc(/N=N/C2=CN(C)CCC2)cc1	25
C(=C\N1CCCCC1)/N=N/c1ccccc1	> 15
FC(F)(F)c1cc(/N=N/C=C2\CCCN2Cc2ccccc2)ccc1Cl	> 80

Test system: Human immunodeficiency virus 1
Assay: Antiviral activity against HIV1 infected in MT4 cells assessed as virus-induced cytopathogenicity after 4 days
Format: functional, organism-based
Details: not given

Structure (SMILES)	Activity
Fc1ccc(/N=N\C2=C3CCCCN3CCC2)cc1C(F)(F)F	inactive
Brc1ccc(/N=N\C2=C3CCCCN3CCC2)cc1	inactive
Clc1ccc(/N=N/C=C/N2CCCC2)cc1	inactive
FC(F)(F)c1cc(/N=N\C2=C3CCCCN3CCC2)cc(C(F)(F)F)c1	inactive
C(=C\N1CCN(c2ncccn2)CC1)/N=N/c1ccccc1	inactive
Cc1ccc(/N=N/C2=CN(C)CCC2)cc1	inactive
C(=C\N1CCCCC1)/N=N/c1ccccc1	inactive
FC(F)(F)c1cc(/N=N/C=C2\CCCN2Cc2ccccc2)ccc1Cl	inactive

Test system: Vaccinia virus
Assay: Antiviral activity against VV infected in Vero76 cells assessed as reduction in virus plaque formation after 4 days by MTT assay
Format: functional, organism-based
Details: Orthopoxvirus vaccinia; Vero 76

Structure (SMILES)	Activity
Fc1ccc(/N=N\C2=C3CCCCN3CCC2)cc1C(F)(F)F	inactive
Brc1ccc(/N=N\C2=C3CCCCN3CCC2)cc1	inactive
Clc1ccc(/N=N/C=C/N2CCCC2)cc1	inactive
FC(F)(F)c1cc(/N=N\C2=C3CCCCN3CCC2)cc(C(F)(F)F)c1	inactive
C(=C\N1CCN(c2ncccn2)CC1)/N=N/c1ccccc1	inactive
Cc1ccc(/N=N/C2=CN(C)CCC2)cc1	inactive
C(=C\N1CCCCC1)/N=N/c1ccccc1	inactive
FC(F)(F)c1cc(/N=N/C=C2\CCCN2Cc2ccccc2)ccc1Cl	inactive

Test system: Vesicular stomatitis virus
Assay: Antiviral activity against VSV infected in Vero76 cells assessed as reduction in virus plaque formation after 4 days by MTT assay
Format: functional, organism-based
Details: Vero 76

Structure (SMILES)	Activity
Fc1ccc(/N=N\C2=C3CCCCN3CCC2)cc1C(F)(F)F	inactive
Brc1ccc(/N=N\C2=C3CCCCN3CCC2)cc1	inactive
Clc1ccc(/N=N/C=C/N2CCCC2)cc1	inactive
FC(F)(F)c1cc(/N=N\C2=C3CCCCN3CCC2)cc(C(F)(F)F)c1	inactive
C(=C\N1CCN(c2ncccn2)CC1)/N=N/c1ccccc1	inactive
Cc1ccc(/N=N/C2=CN(C)CCC2)cc1	inactive
C(=C\N1CCCCC1)/N=N/c1ccccc1	inactive
FC(F)(F)c1cc(/N=N/C=C2\CCCN2Cc2ccccc2)ccc1Cl	inactive
